# From PubChem
# PPC-1+TRAIL kill: compounds killing PPC-1 cancer cells with TRAIL present, primary screen, TRAIL potentiator project, ATPLite luminescence, uHTS | PPC-1 cells + TRAIL, ATPLite viability luminescence | cell killing (% activity), % at 4 µM or 5 µM | 220,000 compounds, 0.41% hits | AID 1443, 2008;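 active means cell killing above 50% in the first pass at 4 µM, then a duplicate retest at 5 µM averaging 50% or more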;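 further: plate controls were cells with TRAIL plus DMSO for no effect and medium-only wells lacking cells for full effect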
# TRAIL sens C8: viability loss with TRAIL in NB7+C8 cells, primary screen, TRAIL sensitizer project, cell-based, ATPlite luminescence; AID 624354, 2012; inhibition (viability loss, TRAIL sensitization), % at 10 µM; 360,000 compounds, 1% hits;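 active means compounds causing at least 50% loss of cell viability in the single-dose screen, relative to plate controls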
# FLuc stim CS: FLuc activators, initial screening, artefact control for FLuc-dependent activation tests, biochemical, ATPlite luminescence; Luciferin 4-monooxygenase (Photinus pyralis), P08659; ATPlite luciferase biochemical, 10 min; 0 = ATP-free wells, 1 = DMSO control; AID 1027, 2008; 200,000 tested, under 10 active; activation factor at 10 µM;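 active means luciferase activation factor, scaled between plate controls, of at least 2 with compound at 10 µM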
# Target sequence (P08659 whole entry, looked up): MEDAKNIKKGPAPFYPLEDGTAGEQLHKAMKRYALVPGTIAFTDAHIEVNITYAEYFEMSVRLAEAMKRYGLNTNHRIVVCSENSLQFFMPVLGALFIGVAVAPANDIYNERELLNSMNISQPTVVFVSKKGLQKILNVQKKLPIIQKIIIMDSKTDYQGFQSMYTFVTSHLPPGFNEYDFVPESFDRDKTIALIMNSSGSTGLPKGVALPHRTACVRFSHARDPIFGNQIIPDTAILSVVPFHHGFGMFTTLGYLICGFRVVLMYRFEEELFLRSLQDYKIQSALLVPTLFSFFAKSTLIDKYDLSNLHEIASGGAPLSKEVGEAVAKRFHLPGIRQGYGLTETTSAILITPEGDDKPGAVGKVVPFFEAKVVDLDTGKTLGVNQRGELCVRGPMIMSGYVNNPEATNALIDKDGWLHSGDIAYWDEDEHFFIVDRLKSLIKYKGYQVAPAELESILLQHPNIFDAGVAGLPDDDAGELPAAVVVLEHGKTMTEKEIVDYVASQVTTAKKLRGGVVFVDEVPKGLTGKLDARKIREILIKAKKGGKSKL
#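 System: cell-free luciferase reagent; medium: PBS as buffer for the ATP substrate; doses: test compounds dosed from 2 mM stocks in 100% DMSO; incubation: 10 min, room temperature; measured by: luminescence from luciferase reaction; read-out: luciferase activation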
# FLuc inh counter: firefly luciferase enzyme inhibitors, primary screen, artefact control for luciferase-based inhibitor screens, biochemical, luminescence, ATPLite; Luciferin 4-monooxygenase (Photinus pyralis), P08659; AID 1006, 2008; inhibition, % at 10 µM; 200,000 compounds, 1.5% hits; 10 min;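 active means inhibition above about 50% when tested at 10 µM, limit read from the data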
# * hit, by the source's call; x = no result shown. The list is not random: actives were taken first. Their share in the collection is about 1.6%.
SMILES,PPC-1+TRAIL kill,TRAIL sens C8,FLuc stim CS,FLuc inh counter
Cc1ccc(C(=O)Nc2ccc(Cl)cc2C(F)(F)F)c(Cl)c1,7,14,0.7,26
CO[C@@H]1O[C@@H]2COC(c3ccccc3)O[C@@H]2[C@@H](OC)[C@@H]1O (some centres not stated),9,11,1,-2
COc1ccc(Nc2nc(N)nc(CCl)n2)cc1,30,92*,x,x
CCCN1CCC(=O)N([C@H](CO)Cc2ccccc2)CC1,x,-5,x,x
CN(C)c1ccc(C=NN2CCCCCC2)cc1,x,15,x,x
O=C1C(=O)c2c(ccc3ccccc23)-c2ccccc21,x,67*,x,x
COc1ccc(NC(=O)CSc2nc(N)c(C(=O)Nc3ccc(N(C)C)cc3)s2)cc1,25,24,0.8,24
O=C(Nc1ncccn1)c1cc(-c2ccc(F)cc2)nc2ccccc12,8,6,0.9,11
Cc1nn(-c2ccccc2)c(Cl)c1CN(C(=O)CCl)c1ccc(Cl)cc1,-3,97*,1.1,-7
C/C(=N\Nc1nc(C)cc(C)n1)c1ccc(N2CCOCC2)cc1,15,2,1,1
C=Cc1ncc(OC)c2c1[nH]c1ccccc12,x,66*,x,x
Cc1ccc(C(=O)/C=C/c2ccc3c(c2)OCO3)o1,9,-10,0.2,80*
CCOC(=O)CSc1ncnc2c1sc1nc(N3CCOCC3)c3c(c12)CCCC3,-23,-6,1,-2
Clc1cccc(-c2nnc(-c3ccccc3)o2)c1,25,46,0.3,73*
Cn1ccc(C(=O)N/N=C/c2cccnc2)n1,x,-17,x,x
Cc1c(P(=S)(c2ccccc2)c2ccccc2)[n+]2ccccc2n1CCc1ccccc1,x,53*,x,x
Cc1nnc(NC(=O)c2cc3ccccc3o2)s1,x,42,x,x
Cc1cc(NC(=O)COC(=O)CCNS(=O)(=O)c2cccc(C(F)(F)F)c2)no1,6,3,1.1,-7
Cc1cc(C)cc(C(=O)Nc2nc3ccccc3[nH]2)c1,x,50*,x,x
O=C(NCc1cccnc1)/C(=C\c1ccc(-c2ccc(Cl)c(Cl)c2)o1)S(=O)(=O)c1ccccc1,27,93*,1,-1
O=C1CCC/C(=N/NC(=O)c2cc(NS(=O)(=O)c3cccs3)cc(NS(=O)(=O)c3cccs3)c2)C1,16,-24,x,x
CCN(CC(=O)N1CCc2ccccc2C1)S(=O)(=O)c1ccc2ccccc2c1,23,55*,1.1,-6
Oc1ccc(-c2nnc(SCC3CCCCC3)o2)cc1,15,72*,0.7,30
CCN(CC)C(=O)C1CCN(C(=O)c2oc3ccc(C)cc3c2C)CC1,x,2,x,x
O=C(Nc1nnc(-c2cc(Cl)ccc2Cl)o1)C1=COCCO1,x,9,x,x
SMILES,PPC-1+TRAIL kill,TRAIL sens C8,FLuc stim CS,FLuc inh counter
Cn1c(C(=O)NCc2ccccn2)cc2c(=O)n3ccccc3nc21,32,20,0.5,51*
COc1ccc(C(=O)N/N=C/c2cccc3cccnc23)cc1,32,13,0.4,59*
O=C(CN1C(=O)NC2(CCCCCCC2)C1=O)NC(=O)NCc1ccco1,-4,11,1.1,-8
COc1ccc(C(C(=O)NC2CCCCC2)N(C(=O)c2ccccn2)c2cccnc2)cc1 (configuration not stated),x,-4,1,2
COc1cccc(C(=O)Nc2ccc(C(F)(F)F)n(C)c2=O)c1,28,44,0.4,56*
O=C1C(=C(I)I)c2ccccc2-c2ccccc21,x,94*,x,x
Cc1ccc(-c2nn(-c3ccccc3)cc2C=O)o1,17,21,0.4,62*
CN1CCN(c2ccccc2NC(=O)c2c(F)cccc2F)CC1,5,23,1.1,-9
O=C(Nc1ccc2c(c1)OCCO2)c1coc2ccccc2c1=O,0,-2,0,97*
CC1CCCCC1NC(=O)COC(=O)c1c2c(nc3ccccc13)/C(=C/c1ccco1)CC2 (configuration not stated),36,-9,1,2
Cc1cccc(N/C=C/C(=O)c2cccs2)c1C,59*,79*,0.1,92*
Nc1ccc(/C=C/C(=O)c2ccco2)cc1,17,6,0.5,55*
CCSc1ccccc1C(=O)Nc1cc(C)on1,-12,6,1.1,-5
Cc1csc(NC(=O)/C=C/c2ccc3c(c2)OCO3)n1,57*,71*,0.2,77*
O=C(Nc1ccc(N2CCCC2)c(Cl)c1)c1ccco1,24,55*,0.2,77*
CSCCNC(=O)c1ccc(C(C)(C)C)cc1,41,20,0.3,74*
COCCN(C(=O)COC(=O)c1cc(C)n(-c2ccccc2)c1C)c1c(N)n(Cc2ccccc2)c(=O)[nH]c1=O,x,-4,x,x
O=C(CCl)N1CCCC1c1ccc2c(c1)OCCO2 (configuration not stated),x,65*,x,x
O=C1/C(=C/N(C(=O)c2ccco2)c2ccc(Cl)cc2)Sc2ccccc21,31,55*,0.1,86*
C/C(=N\NC(=O)c1cccs1)c1ccc2ccccc2c1,x,13,x,x
N#C/C(=N\Nc1ccc(F)cc1)C(=N)N1CCCCCC1,x,31,0.4,59*
Cc1ccc(-c2csc(N/N=C/c3ccco3)n2)cc1,14,1,1,-2
O=C(c1ccc(CSc2nc3ccncc3[nH]2)cc1)N1CCCCC1,36,44,0.3,68*
CC(=O)Oc1ccc(C(=O)Nc2ccc(C3(C#N)CCCC3)cc2)cc1,x,49,x,x
CN(CC(=O)Nc1ccc(Cl)c(Cl)c1)C(=O)c1ccccc1SCC(=O)N1CCCC1,x,3,x,x
SMILES,PPC-1+TRAIL kill,TRAIL sens C8,FLuc stim CS,FLuc inh counter
O=C(COc1ccc(Cl)cc1)Nc1ncc([N+](=O)[O-])s1,36,32,0.4,59*
COc1ccc(CC(=O)Nc2cc(S(=O)(=O)N3CCOCC3)ccc2N2CCOCC2)cc1OC,x,3,x,x
COc1ccc(Cl)cc1NC(=S)N1CCN(S(C)(=O)=O)CC1,19,1,x,x
Cc1nn(-c2ccccc2)c(/N=C/c2ccc(O)cc2)c1-c1ccccc1,40,53*,1,1
Nc1[nH]c(N=NC(=O)c2ccccc2O)c2ccccc12,46,72*,0.1,85*
O=C(OCC(=O)N1CCc2ccccc21)c1cccnc1Cl,-3,-3,0.7,32
Cc1ccc(C(=O)/C=C/c2ccc(F)cc2)o1,5,4,0.2,85*
O=C(CN(C1CCCCC1)S(=O)(=O)c1ccccc1)NCC1CCCO1 (configuration not stated),x,-13,x,x
Cc1occc1-c1nnc(SCC(=O)Nc2nccs2)n1CCc1ccccc1,24,x,1,-3
